The nature of data set [1]: melting temperature; fluorescence melt of hairpins on a sequencing array, two-state fit, raised by 9.35 °C to match UV melts. The conditions noted are these: sodium 0.088 M. A digest of the protocol:
(§1)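 Cy3 signals were normalised both to pre-quench Cy3 and to control constructs. They came from library hairpins carrying annealed Cy3 and quencher oligos on a sequenced MiSeq flow cell, imaged in 50 mM Na-HEPES pH 8.0, 25 mM NaCl, in 2.5 °C steps up to 60 °C. Bootstrapped two-state fits gave melting temperature and folding enthalpy, and four replicates were combined by inverse variance. Fitted temperatures were then raised by 9.35 °C to match UV melts.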

Data set [2] can be described thus: folding enthalpy; higher = less favourable; fluorescence melt of hairpins on a sequencing array, two-state fit. The conditions noted are these: sodium 0.088 M. The method in brief: as §1

On to GCCCGGCGAAAGCACGGC (((..((....))..))), for which, in data set [1], the Tm was found to be 57.1 °C. The folding enthalpy in data set [2] was -13.3 kcal/mol.
For GCCCGGCGAAAGCCAAGC ((..(((....)))..)), the Tm in data set [1] turned out to be 35.7 °C. Moreover, the folding enthalpy in data set [2] was -10.7 kcal/mol.
For GCCCGGCGAAAGCCCAGC ((..(((....)))..)), in that order: 32.7 °C and -9.79 kcal/mol.
For the sequence GCCCGGCGAAAGCCCTGC ((..(((....)))..)), the Tm in data set [1] came out at 30.7 °C. In data set [2], the folding enthalpy is -8.41 kcal/mol.
Consider GCCCGGCGAAAGCCGCGC ((.((((....)))).)), for which the Tm in data set [1] amounted to 60.1 °C. Further, the folding enthalpy in data set [2] was -17.4 kcal/mol.
The like results for GCCCGGCGAAAGCCGTGC ((.((((....)))).)) were, in that order, 59.8 °C and -13.9 kcal/mol.
As for GCCCGGCGAAAGCCTGGC (((.(((....))).))), the Tm in data set [1] turned out to be 64.6 °C. In data set [2], the folding enthalpy is -25.8 kcal/mol.
The like results for GCCCGGCGAAAGCGGTGC ((.(.((....)).).)) were, in that order, 56.5 °C and -15.6 kcal/mol.
The like results for GCCCGGCGAAAGCTAGGC (((..((....))..))) were, in that order, 56.7 °C and -21.5 kcal/mol.
For GCCCGGCGAAAGCTCGGC (((..((....))..))), in that order: 52.7 °C and -16.4 kcal/mol.
For the sequence GCCCGGCGAAAGCTGCGC ((.(.((....)).).)), in data set [1], the Tm was determined as 44.2 °C. The folding enthalpy in data set [2] was -17.6 kcal/mol.
For the sequence GCCCGGGGAAACCCGAGC ((.((((....)))).)), the Tm in data set [1] was found to be 52.9 °C. In addition, the folding enthalpy in data set [2] was -25.2 kcal/mol.
The like results for GCCCGGGGAAACTCGGGC (((((.(....).))))) were, in that order, 67.2 °C and -37.5 kcal/mol.
The like results for GCCCGTACGAAAGTAGGC (((..(((....)))))) were, in that order, 46.3 °C and -17.9 kcal/mol.
The like results for GCCCGTGGAAACACGGAC (.(((((....))))).) were, in that order, 50.2 °C and -14.5 kcal/mol.
On to GCCCTAACGAAAGTTGGC (((..(((....)))))), for which the Tm in data set [1] was 38.5 °C. Also, the folding enthalpy in data set [2] is -20.7 kcal/mol.
For GCCCTAGGAAACCAGGGC (((((.(....).))))), in that order: 52.5 °C and -47 kcal/mol.
On to GCCCTAGGAAACTAGGGC (((((((....))))))), for which, in data set [1], the Tm worked out at 67.5 °C. Also, in data set [2], the folding enthalpy was -31.2 kcal/mol.
The like results for GCCCTAGGAAACTGGGGC ((((.((....)).)))) were, in that order, 55.4 °C and -33.7 kcal/mol.
For GCCCTCCGAAAGGAGGC (((.(((....)))))), in that order: 61.2 °C and -11.9 kcal/mol.
The like results for GCCCTCGAAAGAGTGGGC ((((((....)))..))) were, in that order, 52.7 °C and -25.6 kcal/mol.
Consider GCCCTCGCGAAAGCGGGC (((..(((....)))))), for which, in data set [1], the Tm is 59.6 °C. The folding enthalpy in data set [2] was -14.2 kcal/mol.
The like results for GCCCTGCGAAAGCAGCGC ((.((((....)))).)) were, in that order, 56.2 °C and -17.5 kcal/mol.
For GCCCTGCGAAAGCATCGC ((..(((....)))..)), in that order: 33.6 °C and -7.06 kcal/mol.
The like results for GCCCTGCGAAAGCGAGGC (((..((....))..))) were, in that order, 54.2 °C and -11.5 kcal/mol.
Take GCCCTGCGAAAGCTGCGC ((.(.((....)).).)): the Tm in data set [1] turned out to be 40.2 °C. The folding enthalpy in data set [2] was -16.9 kcal/mol.
For GCCCTGGGAAACCAGGAC (.(((((....))))).), in that order: 48.6 °C and -13.7 kcal/mol.
Take GCCCTGGGAAACTGGGGC ((((..(....)..)))): the Tm in data set [1] came out at 51.5 °C. For the same sequence, the folding enthalpy in data set [2] is -38 kcal/mol.
For GCCCTTACGAAAGTAGGC (((..(((....)))))), in that order: 39.1 °C and -20.6 kcal/mol.
The like results for GCCCTTGGAAACAAGGAC (.(((((....))))).) were, in that order, 40.1 °C and -17.5 kcal/mol.
With GCCGAAACGAAAGTTGGC (((..(((....)))))), the Tm in data set [1] stood at 48 °C. The folding enthalpy in data set [2] was -22.3 kcal/mol.
The like results for GCCGAAGGAAACTTTGGC (((.(((....))).))) were, in that order, 51 °C and -39.5 kcal/mol.
For GCCGACCCGAAAGGGGGC (((..(((....)))))), in that order: 55.7 °C and -18.4 kcal/mol.
The like results for GCCGACGAAAGTCAAGGC ((((((....)))..))) were, in that order, 55.1 °C and -31.1 kcal/mol.
Turning to GCCGACGAAAGTCACGGC ((((((....)))..))), the Tm in data set [1] was determined as 53.1 °C. In data set [2], the folding enthalpy was -26.8 kcal/mol.
The like results for GCCGACGAAAGTCGCGGC ((((((....)))..))) were, in that order, 59.2 °C and -14.3 kcal/mol.

The values are drawn from the array DNA melting data of Ke et al. (doi:10.1101/2024.01.08.574731).
